Measured values from different studies.
Compare with care: the assays were run in different laboratories.
Target: Adenosine receptor A2a (ADORA2A, Homo sapiens, UniProt P29274)

Structure (SMILES) | test | conditions | Ki
CCNC(=O)C1OC(n2cnc3c(N)nc(NN=CC4CCC=CO4)nc32)C(O)C1O (centres unmarked) | ligand displacement, radioligand |  | 0.0233 µM
CC(C)CN1CCCn2c1nc1c2c(=O)n(C)c(=O)n1C | ligand displacement, radioligand | cell membranes | 0.93 µM
Nc1nc(-c2ccccc2)nn1C(=O)CCc1ccccc1 | ligand displacement, radioligand | cell membranes | 2 µM
CSC[C@@]12C[C@@H]1[C@@H](n1cnc3c(N)nc(I)nc31)[C@H](O)[C@@H]2O | ligand displacement, radioligand |  | 3.12 µM
c1coc(-c2nc3cc(CN4CCCCC4)ccc3o2)c1 | ligand displacement, radioligand | cell membranes | 19 µM
CNC(=O)[C@@]12C[C@@H]1[C@@H](n1cnc3c(NCc4cn(-c5ccc(C(=O)NCCCF)cc5)nn4)nc(Cl)nc31)[C@H](O)[C@@H]2O | ligand displacement, radioligand | cell membranes | 1.84 µM
Oc1cccc(Nc2nc(-c3ccc(F)cc3F)cs2)c1 | cell-free assay |  | 5.1 µM
c1coc(-c2nc3cc(NCCN4CCCCC4)ccc3o2)c1 | ligand displacement, radioligand | cell membranes | 11 µM
CNC(=O)[C@@]12C[C@@H]1[C@@H](n1cnc3c(NCc4cccc(C#CCCCc5cn(-c6ccc(F)c(N)c6)nn5)c4)nc(Cl)nc31)[C@H](O)[C@@H]2O | ligand displacement, radioligand | cell membranes | 2.73 µM
CCCCN1CCCn2c1nc1c2c(=O)n(CCC)c(=O)n1CCC | ligand displacement, radioligand | cell membranes | 1.39 µM
CNC(=O)c1csc(Nc2cccc(C)n2)n1 | ligand displacement, radioligand | cell membranes | 7.1 µM
